# Bioassay records: PubChem BioAssay, Sanford-Burnham Center for Chemical Genomics
# APOBEC3A inh – APOBEC3A ssDNA deaminase inhibitors, primary screen, selectivity assay for APOBEC3G inhibitor project, biochemical, FAM/TAMRA oligo cleavage fluorescence; recombinant A3A, FAM/TAMRA ssDNA deamination fluorescence; DNA dC->dU-editing enzyme APOBEC-3A (Homo sapiens), P31941; inhibition, % at 20 µM; 330,000 tested, 0.41% active; AID 493011, 2011;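 active means at least 40% inhibition at 20 µM here, with at most 30% in a related deaminase screen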;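 further: plate controls were A3A with DMSO for no effect and wells lacking A3A enzyme for full effect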
# Target sequence (P31941 whole entry, looked up): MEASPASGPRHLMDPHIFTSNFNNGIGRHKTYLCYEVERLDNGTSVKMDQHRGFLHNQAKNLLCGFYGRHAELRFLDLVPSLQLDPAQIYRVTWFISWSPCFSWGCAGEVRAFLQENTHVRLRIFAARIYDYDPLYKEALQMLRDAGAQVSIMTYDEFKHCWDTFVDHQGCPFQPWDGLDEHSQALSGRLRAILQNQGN
# CXCR6 block – CXCR6 receptor inhibitors, primary screen, cell-based, beta-arrestin, luminescence, CHO-K1 PathHunter, 1536-well; C-X-C chemokine receptor type 6 (Homo sapiens), O00574; inhibition, % at 20 µM; 360,000 tested, 0.36% active; AID 602244, 2012; in the data active means inhibition above about 34%, passing the limit was not always enough;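 further: antagonist mode with CXCL16 agonist at 10 nM final; 0% = 10 nM CXCL16 with DMSO and 100% = unstimulated wells without agonist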
# Target sequence (O00574 whole entry, looked up): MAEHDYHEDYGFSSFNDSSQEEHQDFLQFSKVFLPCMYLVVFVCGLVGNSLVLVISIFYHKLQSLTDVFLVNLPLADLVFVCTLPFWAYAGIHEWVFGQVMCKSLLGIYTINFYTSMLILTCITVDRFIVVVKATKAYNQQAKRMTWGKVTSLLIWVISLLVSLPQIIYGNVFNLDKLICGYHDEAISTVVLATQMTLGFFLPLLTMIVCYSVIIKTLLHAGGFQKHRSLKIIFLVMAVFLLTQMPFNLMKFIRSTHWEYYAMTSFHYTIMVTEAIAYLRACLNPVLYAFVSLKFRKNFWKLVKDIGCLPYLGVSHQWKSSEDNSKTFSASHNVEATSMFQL
# CCR6 antag – CCR6 receptor antagonists, primary screen, cell-based, CHO-K1, luminescence, beta-arrestin, uHTS; C-C chemokine receptor type 6 (Homo sapiens), P51684; CHO-K1 CCR6 PathHunter beta-arrestin, CCL20-stimulated; inhibition, % at 20 µM; 340,000 tested, 0.49% active;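 active means compounds whose inhibition of the agonist-driven luminescence signal at 20 µM reaches about 50%, limit read from the data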;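 further: cells stimulated with CCL20 at 14 nM final; plate controls were DMSO with CCL20 for no effect and DMSO without agonist for full effect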
# APJ antag – antagonists of human apelin receptor APJ, primary screen, CHO-K1 cells, beta-arrestin complementation, luminescence | P35414 | inhibition, % at 20 µM | 330,000 tested, 0.32% active | AID 2521, 2010;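 active means inhibition above about 40% at 20 µM, limit read from the data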;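 further: cells challenged with 10 nM apelin-13 agonist together with compound; plate controls were apelin-13 plus DMSO wells for no effect and DMSO wells lacking apelin-13 for full effect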
# APJ agonist – agonists of human apelin receptor APJ, primary screen, CHO-K1 cells, PathHunter beta-arrestin, luminescence; 0% DMSO wells, 100% apelin; activation, % at 20 µM; 330,000 tested, 0.11% active;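 active means activation more than six SD over the plate average, tested at 20 µM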;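 further: 0% = DMSO alone and 100% = apelin-13 at 10 nM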
#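 assay system = CHO-K1 APJ beta-arrestin complementation cell line | input = cell density 1000 per well | dosing = compound 20 µM once, DMSO 1% | timing = compound 90 min 25 °C, reagent 1 h | measured by = luminescence from split beta-galactosidase complementation, Galacton Star/Emerald II substrate | read-out basis = APJ agonist activity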
# A3G deaminase – APOBEC3G DNA deaminase inhibitors, primary screen, biochemical, fluorescence, single-stranded DNA substrate, uHTS; DNA dC->dU-editing enzyme APOBEC-3G (Homo sapiens), Q9HC16; recombinant A3G, ssDNA deamination FAM/TAMRA fluorescence; inhibition, % at 20 µM; 330,000 tested, 0.28% active; AID 493012, 2011;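 active means inhibition of at least 40% at 20 µM, with no more than 30% in the related APOBEC3A deaminase screen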;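 further: plate controls were DMSO wells with A3G for no effect and wells lacking A3G enzyme for full effect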
# APJ antag confirm – APJ antagonists blocking beta-arrestin recruitment, confirmation, cell-based, luminescence, single concentration, uHTS hits | shares compounds with APJ antag | antagonist mode | inhibition, % at 20 µM | 950 tested, 66% active | AID 2766, 2010; in the data active means inhibition above about 50%
# CXCR6 antag conf – CXCR6 receptor antagonists, confirmation, cell-based, single concentration, beta-arrestin, luminescence; inhibition, % at 20 µM; 700 tested, 65% active; CHO-K1 CXCR6 PathHunter beta-arrestin; shares compounds with CXCR6 block;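 active means mean inhibition over four retests above 40%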;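 further: receptor stimulated with 10 nM CXCL16 agonist; beta-galactosidase fragment complementation upon beta-arrestin recruitment to receptor; plate controls were CXCL16 plus DMSO for no effect and DMSO without CXCL16 for full effect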
# The depositor's hits bear a star; nt = no result given. In the library only some 1.4% were active in any assay of this set; here they are far more common.
SMILES,APOBEC3A inh,CXCR6 block,CCR6 antag,APJ antag,APJ agonist,A3G deaminase,APJ antag confirm,CXCR6 antag conf
C=CC[n+]1c(-c2ccc(Cl)cc2Cl)csc1Nc1c(C)n(C)n(-c2ccccc2)c1=O,4,64*,82*,54*,-10,-5,87*,66*
C=CCOC(=O)c1sc(NC(=O)c2ccc(OC)cc2)nc1C,1,-5,9,1,-4,-13,nt,nt
COc1ccc(F)cc1S(=O)(=O)Nc1cc2c3c(c1)CCC(=O)N3CCC2,-3,-11,6,-3,4,-6,nt,nt
COc1ccc(NC(=O)CS(=O)c2cccc(C(F)(F)F)c2)cc1 (stereo unspecified),1,5,8,13,2,0,nt,nt
COC(=O)c1ccc2c(c1)C(C)(C)C(/C=C/c1ccccc1O)=[N+]2C,24,68*,89*,63*,1,10,124*,93*
COC(=O)c1[nH]c2cc(C)ccc2c1NC(=O)CN1CCc2cc(OC)c(OC)cc2C1,-1,-10,6,-12,-4,-8,nt,nt
O=[N+]([O-])c1c(Nc2ccc(O)cc2)cc(Cl)c2nonc12,-1,107*,107*,96*,-14,6,126*,109*
Cc1ccc(-c2cc(-c3ccccc3)nc(NN)n2)cc1,-3,29,64*,78*,-15,-2,140*,nt
CCC(C)[C@H]1CN=C(N)N1CCc1cccc(F)c1 (stereo partly specified),0,12,-3,1,5,-6,nt,nt
CCOc1ccc(CCN2C(=O)C(=O)N([C@@H](Cc3ccccc3)CN3CCC[C@H]3CN3C(=O)C(=O)NC[C@@H]3CC(C)C)C[C@@H]2Cc2ccc(O)cc2)cc1,nt,14,nt,nt,nt,nt,nt,nt
FC(F)(F)c1cnc(NNC(=S)Nc2cccnc2)c(Cl)c1,-1,71*,87*,63*,-7,0,65*,67*
Cc1cccc(CSc2cccc3cccnc23)c1,0,66*,72*,56*,-14,-1,84*,74*
CCC(C)Sc1nnc(NS(=O)(=O)Cc2ccccc2)s1 (stereo unspecified),1,5,4,5,0,-1,nt,nt
C/C(=N\NC(=O)c1ccc(F)cc1)c1ccccn1,-2,72*,80*,60*,-11,-7,87*,86*
O=C1C(Cc2ccccc2)Nc2ncnc(N3CCN(c4ccccc4)CC3)c2N1Cc1ccc(Br)cc1 (stereo unspecified),-3,74*,87*,82*,-12,-4,118*,79*
O=C(COC(=O)CC1CC2CCC1C2)NCc1ccccc1 (stereo unspecified),-3,-4,6,5,-3,-3,nt,nt
CCC1=NN(C(=O)c2ccc([N+](=O)[O-])cc2)C(O)(c2ccccc2)C1 (stereo unspecified),-1,64*,82*,45*,-10,-3,71*,42*
COc1ccc(N2Cc3cccc(C(=O)N4CCOCC4)c3C2=O)cc1,-6,-6,0,10,0,-7,nt,nt
CC(Oc1cccc(Br)c1)C(=O)NNC(=O)CCNC(=O)c1ccccc1Cl (stereo unspecified),-3,-4,6,4,-4,-8,nt,nt
CCS(=O)(=O)c1ncc(Cl)c(C(=O)Nc2ccc(S(=O)(=O)N3CCCC(C)C3)cc2)n1 (stereo unspecified),-4,87*,94*,78*,-8,-5,104*,78*
CCOC(=O)c1c(-c2ccc(C)o2)csc1NC(=S)NC(=O)N(C)C,-7,44*,nt,46*,-5,1,42,62*
NC(=O)c1ccccc1NCC(=O)c1ccc(Cl)cc1,-1,80*,105*,101*,-16,-5,136*,46*
O=C(N/N=C(\c1ccccc1)c1cccnc1)c1cccc(F)c1,-1,83*,101*,70*,-17,-9,88*,94*
CCn1c(=O)c([N+](=O)[O-])c(Cl)c2ccccc21,-5,102*,100*,94*,-8,-13,102*,96*
Cc1ccccc1C(=O)NC(=S)Nc1ccc(S(=O)(=O)N2CCOCC2)cc1,-3,32,35,10,-4,-8,nt,nt
SMILES,APOBEC3A inh,CXCR6 block,CCR6 antag,APJ antag,APJ agonist,A3G deaminase,APJ antag confirm,CXCR6 antag conf
COc1ccc(-c2nc3ccc(C)cn3c2CC(C)(C)C)cc1OC,nt,3,nt,nt,nt,nt,nt,nt
Fc1ccc(NC(=S)Nc2nccs2)cc1,-5,53*,49,46*,-8,-7,62*,78*
O=C(Nc1nnc(SCc2ccc(F)cc2)s1)c1ccccn1,-1,44*,70*,78*,-12,-8,46,50*
Cc1ccc(CN2C(=O)C(Cc3ccccc3)Nc3ncnc(N4CCN(c5ccccc5)CC4)c32)cc1 (stereo unspecified),2,74*,80*,74*,-21,-4,111*,72*
CC(C)CCN(N=O)[C@@H](Cc1ccccc1)CN(N=O)[C@@H](Cc1ccccc1)CN(C)N=O,-2,2,9,-66,-2,-11,nt,nt
CCCC(=O)OCCNc1cc(Sc2nc3ccccc3[nH]2)c2nonc2c1[N+](=O)[O-],7,94*,118*,87*,-7,4,126*,103*
CCOc1ccccc1C(=O)N(Cc1sccc1C)C1CCS(=O)(=O)C1 (stereo unspecified),-1,0,-3,9,-3,-5,nt,nt
CSCCC(NS(=O)(=O)c1ccc(C)cc1)C(=O)Nc1ccc(C)cn1 (stereo unspecified),-5,-8,5,14,-1,-13,nt,nt
CC(CNC(=O)CN1C(=O)NC2(CCOc3ccccc32)C1=O)c1ccccc1 (stereo unspecified),-5,6,3,1,-3,-11,nt,nt
Cn1c(=O)n(C)c2cc([N+](=O)[O-])c(N3CCN(C(=O)c4cccc(Cl)c4)CC3)cc21,-2,52*,65*,53*,-13,-3,84*,46*
